The target in test [1] is T1, Dihydropteroate synthase (Escherichia coli K-12, UniProt P0AC13).
T1 sequence (P0AC13 whole entry): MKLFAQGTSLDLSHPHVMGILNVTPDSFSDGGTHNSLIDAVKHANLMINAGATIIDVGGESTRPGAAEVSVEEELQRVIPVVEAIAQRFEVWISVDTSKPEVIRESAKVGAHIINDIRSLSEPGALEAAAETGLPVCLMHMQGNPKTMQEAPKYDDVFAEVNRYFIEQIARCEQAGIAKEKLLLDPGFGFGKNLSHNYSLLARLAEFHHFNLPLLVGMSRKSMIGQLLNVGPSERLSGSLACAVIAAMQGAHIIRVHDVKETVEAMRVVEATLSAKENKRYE
Description: (§1) In vitro inhibition of dihydropteroate synthase from Escherichia coli. The note with it: read-out: I50. In outline:
(§2)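 Partially purified synthase from E. coli B. The assay used [14C]carboxy-p-aminobenzoic acid as substrate. Paper chromatography separated radiolabelled dihydropteroate from unreacted substrate. Results were given as the micromolar concentration giving 50% inhibition, or as percent inhibition at a stated concentration.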

The target in test [2] is T2, Dihydropteroate synthase (Escherichia coli K-12) (UniProt P0AC13).
T2 sequence (whole entry): T1 sequence (P0AC13 whole entry)
The test is described as §1. Also noted: concentration or dose not given beside the values. The note with it: concentration not given here. Put shortly: as §2

The target of test [3] is T2, Dihydropteroate synthase (Escherichia coli K-12). As to the kind of experiment: Kinetic constant for synthase inhibition. In outline: (§3)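 Kinetic runs varied either the pterin substrate or PABA across inhibitor levels. Velocity was nmol dihydropteroate formed in a 12-min incubation at 37 °C, plotted as double reciprocals. Data were computer-fitted to competitive or noncompetitive inhibition models and statistically tested for fit to each model.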

For test [4] the target is unchanged. As to the kind of experiment: In vitro percent inhibition of dihydropteroate synthase from Escherichia coli at 20 uM. Put shortly: as §2
Test [5] addresses T1, Dihydropteroate synthase. Description: Inhibitory activity against binding of para-aminobenzoic acid to synthase. The note with it: read-out: I50. Put shortly: as §3

The results in this text go back to ChEMBL document CHEMBL1122871, “Monocyclic pteridine analogues. Inhibition of Escherichia coli dihydropteroate synthase by 6-amino-5-nitrosoisocytosines” (J Med Chem, 1985).

As to `Nc1nccc(O)n1`, the IC50 at Dihydropteroate synthase [1] was above 500 µM. For the same compound, the inhibition (commonly the relative decrease from the control value, in per cent) in test [2] is below 10%. For the compound `CCNc1nc(N)nc(O)c1N=O`, the IC50 on Dihydropteroate synthase [1] was 11 µM.

`Nc1nc(O)c(N=O)c(NCCc2ccccc2)n1`: on Dihydropteroate synthase [1], the IC50 was 4.2 µM. Still for that read-out and setting: with `N#Cc1c(O)nc(N)nc1NCCCCc1ccccc1` the figure was 290 µM.

Turning to `Nc1nc(O)c(N=O)c(NCc2ccccc2)n1`, the IC50 at Dihydropteroate synthase [1] worked out at 12.9 µM. Take `Nc1nc(O)c(N=O)c(NCCCCCc2ccccc2)n1`: the IC50 on Dihydropteroate synthase [1] was found to be 5.9 µM. Still for that read-out and setting: the figure for `Nc1ccc(S(=O)(=O)Nc2nccs2)cc1` [SULFATHIAZOLE] is 2.5 µM; for `Nc1nc(O)c([N+](=O)[O-])c(NCCCCc2ccccc2)n1` it is 21 µM. On the same count and under the same terms, the figure for `Cc1cc(NS(=O)(=O)c2ccc(N)cc2)no1` [SULFAMETHOXAZOLE] is 4.7 µM.

`CC(C)Nc1nc(N)nc(O)c1N=O`: the IC50 on Dihydropteroate synthase [1] was found to be 208 µM. Take `Nc1nc(O)c(N=O)c(NCCCc2ccccc2)n1`: at Dihydropteroate synthase [1], the IC50 was 7.8 µM. On to `Nc1nc(O)c(N=O)c(NCCCOc2ccccc2)n1`, for which the IC50 on Dihydropteroate synthase [1] is 3.7 µM. The Kis in test [3] came to 0.69 µM. As to `CSc1nc(N)nc(O)c1N=O`, the inhibition in test [4] was 17%. As for `Nc1nc(O)c(N=O)c(Nc2ccccc2)n1`, on Dihydropteroate synthase [1], the IC50 was above 100 µM. This compound also registered an inhibition in test [2] below 10%. On to `CNc1nc(N)[nH]c(=O)c1[N+](=O)[O-]`, for which the IC50 on Dihydropteroate synthase [1] came to 2.8 µM. On the same count and under the same terms, with `Nc1nc(O)c(N=O)c(NCCCCc2ccccc2)n1` the figure was 2.5 µM. In the case of `CNc1cc(O)nc(N)n1`, the IC50 at Dihydropteroate synthase [1] is above 110 µM. Also, in test [2], the inhibition was below 10%. As to `Nc1nc(N)c(N=O)c(=O)[nH]1`, at Dihydropteroate synthase [1], the IC50 was found to be 5.8 µM.

As for `Nc1nc(O)c(N=O)c(NCCCS(=O)(=O)c2ccccc2)n1`, on Dihydropteroate synthase [1], the IC50 came to 18 µM.

On to `Nc1nc(O)c(N=O)c(NCCCCCCCc2ccccc2)n1`, for which the IC50 at Dihydropteroate synthase [1] and at Dihydropteroate synthase [5] was 1.4 µM throughout.

On to `Nc1nc(O)c(N=O)c(NCCCCCCc2ccccc2)n1`, for which the IC50 on Dihydropteroate synthase [1] was 9 µM.

Turning to `CNc1nc(N)nc(O)c1C=O`, the IC50 at Dihydropteroate synthase [1] was above 300 µM. The inhibition in test [2] is below 10%.

As for `CNc1nc(N)nc(O)c1N=O`, the IC50 at Dihydropteroate synthase [1] amounted to 1.6 µM. This compound also displayed a Kis in test [3] of 0.085 µM. With `Nc1nc(O)c(N=O)c(NCCCO)n1`, the IC50 at Dihydropteroate synthase [1] was determined as 35 µM.

As to `CCN(CC)c1nc(N)nc(O)c1N=O`, the IC50 at Dihydropteroate synthase [1] stood at 197 µM.

`Nc1nc(O)c(N=O)c(O)n1`: the IC50 at Dihydropteroate synthase [1] is above 200 µM. The inhibition in test [2] is below 10%. Consider `Nc1nc(O)c(C=O)c(NCCCCc2ccccc2)n1`, for which the IC50 on Dihydropteroate synthase [1] was above 100 µM. The inhibition in test [2] was below 10%.
